In ChEMBL document CHEMBL1137852, “Novel fluoro- and hydroxyl-containing jasmonate derivatives as highly efficient elicitors in suspension cultures of Taxus chinensis” (2004):

Key:
Type in all cases: functional
[1] = Eliciting activity on Tc (taxuyunnanine C) content in cell cultures of Taxus chinensis
Procedure, shortened: (§1)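 T. chinensis suspension cells grown in 50 mL medium in 250-mL flasks. Elicitor added on day 7 after inoculation in ethanol (1 µL per mL medium); controls received an equal volume of ethanol. Tc measured by reverse-phase HPLC and expressed as mg per g dry cells; maximum content within 21 days reported. Triplicate cultures, mean ± S.D.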

[2] = Eliciting activity on Tc (taxuyunnanine C) production in cell cultures of Taxus chinensis
Procedure, shortened: (§2)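 T. chinensis suspension cells grown in 50 mL medium in 250-mL flasks. Elicitor added on day 7 post-inoculation in ethanol (1 µL per mL medium); controls received an equal volume of ethanol. Tc quantified by reverse-phase HPLC; maximum volumetric production (mg/L) within 21 days reported. Triplicate cultures, mean ± S.D.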

[3] = Effect on Tc (taxuyunnanine C) production in cell cultures of Taxus chinensis at a concentration of 100 uM; procedure, shortened: as §2
[4] = Effect on Tc (taxuyunnanine C) production in cell cultures of Taxus chinensis at a concentration of 1 uM; procedure, shortened: as §2
[5] = Effect on Tc (taxuyunnanine C) content in cell cultures of Taxus chinensis at a concentration of 500 uM; procedure, shortened: as §1
[6] = Effect on Tc (taxuyunnanine C) content in cell cultures of Taxus chinensis at a concentration of 1 uM; procedure, shortened: as §1
[7] = Effect on Tc (taxuyunnanine C) content in cell cultures of Taxus chinensis; procedure, shortened: as §1
[8] = Effect on Tc (taxuyunnanine C) content in cell cultures of Taxus chinensis at a concentration of 0 uM; procedure, shortened: as §1
[9] = Effect on Tc (taxuyunnanine C) production in cell cultures of Taxus chinensis at a concentration of 10 uM; procedure, shortened: as §2
[10] = Effect on Tc (taxuyunnanine C) production in cell cultures of Taxus chinensis; procedure, shortened: as §2
[11] = Effect on Tc (taxuyunnanine C) production in cell cultures of Taxus chinensis at a concentration of 500 uM; procedure, shortened: as §2
[12] = Effect on Tc (taxuyunnanine C) content in cell cultures of Taxus chinensis at a concentration of 100 uM; procedure, shortened: as §1
[13] = Effect on Tc (taxuyunnanine C) content in cell cultures of Taxus chinensis at a concentration of 10 uM; procedure, shortened: as §1
[14] = Effect on Tc (taxuyunnanine C) production in cell cultures of Taxus chinensis at a concentration of 0 uM; procedure, shortened: as §2

SMILES | Activity [1] | Activity [2] | further results
CC/C=C/CC1C(=O)CCC1CC(=O)OCC(F)(F)F (centres undefined) | 34.94 mg/g DW | 440.3 mg/L | –
CC/C=C/CC1C(=O)CCC1CC(=O)OCC(O)CO (centres undefined) | – | – | Activity [3]: 544 mg/L; Activity [4]: 160 mg/L; Activity [5]: 49.8 mg/g DW; Activity [6]: 11.6 mg/g DW; Activity [7]: 47.2 mg/g DW; Activity [8]: 9.4 mg/g DW; Activity [9]: 358 mg/L; Activity [10]: 550 mg/L; Activity [11]: 522 mg/L; Activity [12]: 43.2 mg/g DW; Activity [13]: 27 mg/g DW; Activity [14]: 128 mg/L
CC/C=C/CC1C(=O)CCC1CC(=O)OC (centres undefined) | 29.2 mg/g DW | 386 mg/L | –
CC/C=C/CC1C(=O)CCC1CC(=O)OCCO (centres undefined) | 38.1 mg/g DW | 464 mg/L | –
CC/C=C/CC1C(=O)CCC1CC(=O)OCCC (centres undefined) | 27.9 mg/g DW | 357 mg/L | –
CC/C=C/CC1C(=O)CCC1CC(=O)OCCOCCO (centres undefined) | 31.4 mg/g DW | 417 mg/L | –
CC/C=C/CC1C(=O)CCC1CC(=O)OCC(F)(F)C(F)(F)F (centres undefined) | 38.22 mg/g DW | 480.5 mg/L | –
